Bioassay records from PubChem.
ERAP1 inh: inhibitors of human ERAP1 aminopeptidase; Q9NZ08; recombinant ERAP1, Leu-AMC fluorescence, 60 min; inhibition, % at 10.7 µM; actives 0.15% (n = 340,000);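 active = mean replicate inhibition of at least 30%, or all replicates individually reaching that 30% level; inactive = mean below 30% and not every replicate reaching it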;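 note: 0% = neutral control wells and 100% = L-leucinethiol positive control wells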
Target sequence (Q9NZ08 whole entry, looked up): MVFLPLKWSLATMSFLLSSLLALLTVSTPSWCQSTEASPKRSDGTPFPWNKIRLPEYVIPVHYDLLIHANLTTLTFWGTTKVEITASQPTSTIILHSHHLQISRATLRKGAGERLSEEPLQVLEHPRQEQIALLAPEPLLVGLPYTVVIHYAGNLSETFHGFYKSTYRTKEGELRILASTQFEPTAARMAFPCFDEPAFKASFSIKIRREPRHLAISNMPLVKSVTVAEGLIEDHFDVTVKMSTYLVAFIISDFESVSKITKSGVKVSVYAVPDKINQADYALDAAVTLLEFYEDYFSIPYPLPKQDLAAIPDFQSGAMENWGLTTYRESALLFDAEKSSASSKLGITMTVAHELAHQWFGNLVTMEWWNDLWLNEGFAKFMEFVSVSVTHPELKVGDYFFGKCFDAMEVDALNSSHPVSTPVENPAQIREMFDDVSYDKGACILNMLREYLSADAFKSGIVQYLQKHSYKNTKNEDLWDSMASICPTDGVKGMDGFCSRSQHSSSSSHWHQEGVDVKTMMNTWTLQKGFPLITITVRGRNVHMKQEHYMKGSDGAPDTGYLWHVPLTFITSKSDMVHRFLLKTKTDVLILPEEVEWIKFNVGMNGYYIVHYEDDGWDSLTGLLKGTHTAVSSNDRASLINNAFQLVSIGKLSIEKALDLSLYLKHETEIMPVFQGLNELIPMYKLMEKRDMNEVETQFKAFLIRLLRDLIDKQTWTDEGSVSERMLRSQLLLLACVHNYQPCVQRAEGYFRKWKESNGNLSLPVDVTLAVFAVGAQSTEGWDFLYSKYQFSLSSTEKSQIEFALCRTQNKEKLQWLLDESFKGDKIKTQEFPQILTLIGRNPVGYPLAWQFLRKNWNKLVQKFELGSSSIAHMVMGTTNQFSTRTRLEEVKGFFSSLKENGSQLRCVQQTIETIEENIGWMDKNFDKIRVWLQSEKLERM
Rin1-Abl PPI inh: inhibitors of human Rin1-Abl protein interaction; TR-FRET Rin1/Abl binding, biochemical; P00519+Q13671; actives 0.4% (n = 360,000); inhibition, % at 7.35 µM; in the data active = inhibition above about 5%, passing the limit was not always enough
CAL PDZ FP-1: blocks peptide binding to human CAL PDZ domain; inhibition, % at 20 µM; actives 0.02% (n = 330,000); AID 504414; Q9HD26; purified CAL PDZ, TMR-peptide fluorescence polarization, 1 h;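 active = highest replicate inhibition of at least 40%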;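 note: plate controls were DMSO neutral control wells for no effect and unlabeled competitor peptide control wells for full effect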
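Test system: purified CerCALP PDZ construct; Compound dosing: one concentration, 20 µM compound; Also added: TMR-labelled reporter peptide T*-PRC34 bound in PDZ groove; Read-out: inhibition from polarization loss; Controls: unlabelled peptide and DMSO controls; Signal: FP readout, S and P plane fluorescence; Incubation: 1 h at RT.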
ERp5 inh: inhibitors of human ERp5; inhibition, % at 9.99 µM; ERp5 insulin aggregation, absorbance 650 nm, 90 min; actives 0.05% (n = 350,000); AID 651711; Q15084;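 active = mean replicate inhibition above about 25%, with every replicate also reaching it, limit read from the data, passing the limit was not always enough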
PDI turbidity: PDI (human) enzyme inhibition. P07237. PDI insulin aggregation turbidity, A650, 90 min. inhibition, % at 10 µM. AID 588391. actives 0.052% (n = 350,000);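 active = mean inhibition across replicates of 30% or more, whatever share of single replicates reach that level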
CAL PDZ FP-2: CAL PDZ (human) peptide binding inhibition; Q9HD26; inhibition, % at 24.9 µM; AID 602252; purified CAL PDZ, TMR-peptide fluorescence polarization, 1 h; actives 0.92% (n = 300,000);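 active = mean inhibition of at least 30% with at least half of replicates also reaching 30%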;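 note: 0% = DMSO neutral control and 100% = excess unlabeled competitor peptide PRC23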
Rin1 Abl conf: confirmation of inhibitors of human Rin1-Abl interaction. shares compounds with Rin1-Abl PPI inh. TR-FRET Rin1-Abl binding, purified proteins. inhibition, % at 7.35 µM. actives 49% (n = 1,300). AID 602124
GFP quench: counter-screen for Rin1-Abl inhibitors: GFP fluorescence quenchers. shares compounds with Rin1-Abl PPI inh. inhibitors/quenchers counterscreen. inhibition, % at 6.75 µM. actives 8.5% (n = 1,300). AID 602125;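 note: ABL1-eGFP fusion protein alone without its partner RIN1-SBP; 0% = protein with vehicle and 100% = wells lacking protein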
GFP quench DR: GFP fluorescence interference dose response; GFP fluorescence interference/quenching counterscreen; AID 602182; 230 tested, under 10 active; IC50, µM; shares compounds with Rin1-Abl PPI inh; call rule not given here;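 note: ABL1-eGFP fusion protein alone without its RIN1 binding partner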
Numbers without * were called inactive; . = no result given. Rows were chosen to be rich in hits. Some 1.1% of all compounds tested hit in one or more screens of this group. Cut-off read from the data, not from the text of the source, unless noted: active = inhibition above about 6.5%; inactive = the rest.

SMILES	ERAP1 inh	Rin1-Abl PPI inh	CAL PDZ FP-1	ERp5 inh	PDI turbidity	CAL PDZ FP-2	Rin1 Abl conf	GFP quench	others
CC(C)OC(=O)CSc1nnc(Cc2ccccc2)n1C	.	8.9*	-1.2	.	0.0	.	-1.6	0.1
Cc1ccc(S(=O)(=O)Nc2ccc3c(c2)C(=O)N([C@H](C)CO)C[C@H](C)[C@H](CN(C)C(=O)Nc2c(C)noc2C)OCCCC[C@H](C)O3)cc1	1.3	.	.	21.2	.	.	.	.
CC(=O)N1CCCCN2[C@H](CO)[C@@H](c3ccc(C#Cc4ccccc4F)cc3)[C@@H]2C1	0.9	.	.	4.0	.	.	.	.
COc1ccc(OCC(=O)Nc2ccc(S(=O)(=O)Nc3cc(C)on3)cc2)cc1	0.8	2.7	-2.0	1.2	-0.1	-1.7	.	.
CN(C)CC(=O)N[C@H]1CC[C@H](CCn2cc(CN(C)C)nn2)O[C@H]1CO	0.8	.	.	-1.7	.	.	.	.
O=C(C1CCC(C(=O)N2CCCCC2)CC1)N1CCCCC1 (centres undefined)	.	6.2*	-1.9	.	3.3	0.7	-0.7	-1.3
C[C@@H]1CN([C@@H](C)CO)C(=O)c2cc(NC(=O)c3ccccc3)ccc2O[C@@H](C)CCCCO[C@@H]1CN(C)C(=O)Cc1ccccc1	0.7	.	.	7.2	.	.	.	.
CC1(C)CC(=O)C2=C(C1)Oc1ncn(CCCn3ccnc3)c(=N)c1C2c1ccccc1 (centres undefined)	.	3.5	-2.8	.	7.1	-1.6	.	.
Cc1ccc(NC2CCCN(C(=O)c3cc4ncccn4n3)C2)cc1C (centres undefined)	0.6	37.0*	0.0	9.6	-0.8	-5.3	1.0	-0.1
O=C(COC(=O)c1ccc([N+](=O)[O-])cc1Cl)Nc1cccnc1Cl	4.1	8.7*	0.6	4.2	9.2	-0.7	2.7	0.4
C[C@H]1CN([C@@H](C)CO)C(=O)c2cccc(NC(=O)Nc3ccc(C(F)(F)F)cc3)c2O[C@H]1CN(C)Cc1ccc(Cl)c(Cl)c1	-0.6	.	.	.	.	.	.	.
CCOC(=O)C1CCCN(Cc2ccccc2OCC)C1 (centres undefined)	.	9.4*	-0.3	.	-7.0	-2.0	-0.4	0.1
Cc1ccc(/C=N/Nc2ccc(C(=O)O)cc2)s1	-21.0	0.9	0.4	-3.2	-7.7	0.7	.	.
C[C@@H]1CN([C@@H](C)CO)S(=O)(=O)c2ccc(/C=C/c3ccccc3)cc2O[C@@H]1CN(C)C(=O)c1ccc2c(c1)OCO2	-0.7	.	.	0.1	.	.	.	.
C[C@@H]1CN([C@H](C)CO)S(=O)(=O)c2ccc(-c3ccccc3)cc2O[C@H]1CN(C)Cc1ccccn1	-4.8	.	.	-1.9	.	.	.	.
CC(=O)NC12CC3CC(C1)CC(C(=O)Nc1ccc(C)c(S(=O)(=O)N4CCCCCC4)c1)(C3)C2	-8.5	1.0	-1.4	-1.4	5.1	-3.1	.	.
O=S(=O)(Nc1ccc(O)c2ncccc12)c1ccccc1F	-3.8	12.6*	.	7.4	-5.9	.	2.5	4.6
C[C@H](CO)N1C[C@H](C)[C@H](CN(C)C(=O)CCCN(C)C)OCCCC[C@H](C)Oc2ccc(NS(C)(=O)=O)cc2C1=O	5.0	.	.	1.3	.	.	.	.
CN(c1ccc(NC(=O)CCc2c[nH]c3ccccc23)cc1)c1ccccn1	3.2	.	.	0.2	.	.	.	.
O=C(NCCOc1nc(N2CCOCC2)nc(N2CCOCC2)n1)Nc1ccccc1	.	6.9*	-3.7	.	-5.0	-2.4	2.1	-1.9
CC(=O)c1ccc2c(c1)C1C=CCC1C(C(=O)O)N2 (centres undefined)	5.4	13.7*	1.1	0.8	14.1	-3.0	12.6*	43.5*
CN(C)C(=O)C[C@@H]1CC[C@@H]2[C@H](COC[C@@H](O)CN2CC2CCCC2)O1	0.6	.	.	3.4	.	.	.	.
CC(=O)OCC(=O)C12OC(C)(C)OC1CC1C3CC=C4CC(O)CCC4(C)C3CCC12C (centres undefined)	-4.3	11.5*	0.1	-0.9	-1.6	-3.1	0.3	0.3
Cc1ccc2c(CN3CCCCC3)cc(=O)oc2c1C	0.4	1.4	-0.2	9.9	-2.4	3.4	.	.
C[n+]1ccccc1/C=C/c1ccc(F)c(F)c1	4.3	-2.4	0.7	4.4	-4.1	-3.8	.	.
SMILES	ERAP1 inh	Rin1-Abl PPI inh	CAL PDZ FP-1	ERp5 inh	PDI turbidity	CAL PDZ FP-2	Rin1 Abl conf	GFP quench	others
CCC(=O)N1C[C@@H](C)[C@@H](OC)CN(C)C(=O)c2ccc(NC(=O)NC(C)C)cc2OC[C@H]1C	-1.9	.	.	-6.3	.	.	.	.
Cc1c(F)cccc1NS(=O)(=O)c1ccc2c(c1)c(=O)n(C)c(=O)n2C	12.1	10.3*	-0.1	2.0	-1.9	-4.4	2.2	-0.8
CCc1nc2nc(C)c(NS(=O)(=O)c3ccc(CC(C)C)cc3)c(=O)n2[nH]1	0.0	8.2*	-3.0	3.1	-5.4	-4.0	2.2	0.5
C#CCOC(=O)CCCC(=O)NCCCCCCCC	2.9	6.6*	-2.5	1.0	-2.4	-3.9	-0.2	0.0
Cc1nc2ccccc2n1CC(=O)c1ccc(O)c(O)c1	-0.3	32.6*	-0.2	-4.1	-3.0	-3.3	21.4*	6.6*
CC(C)NC(=O)Nc1ccc2c(c1)CC(=O)N([C@@H](C)CO)C[C@H](C)[C@H](CN(C)C)O2	1.7	.	.	1.6	.	.	.	.
CN(CC(=O)Nc1cccc(C(F)(F)F)c1)C1=NS(=O)(=O)c2ccccc21	-3.7	9.9*	0.4	4.8	0.4	-4.9	4.1	-1.6
COc1ccc(NC(=S)N2CCN(C/C=C/c3ccccc3)CC2)cc1	10.0	9.3*	-0.3	2.4	-2.9	-2.2	-1.0	-1.2
C=C(C)Cn1c(C(C)NC(=O)CCC)nc2ccccc21 (centres undefined)	.	8.6*	-0.3	.	1.7	2.8	-0.7	0.1
C[C@H](CO)N1C[C@H](C)[C@@H](CN(C)Cc2ccc(C(F)(F)F)cc2)Oc2ccc(NC(=O)Cn3cnnn3)cc2C1=O	-0.5	.	.	-3.4	.	.	.	.
Cc1cc(Oc2ccc(=O)n(C)n2)nc(SCCOc2ccccc2)n1	.	33.2*	-1.6	4.7	9.6	0.4	-4.6	0.2
COC(=O)c1ccc(Cn2cnc3c(sc4nc(N5CCOCC5)c5c(c43)CCCC5)c2=O)o1	.	8.7*	-9.2	.	-3.3	-2.0	7.1*	-1.3
Cc1ccc(Nc2nc3ccccc3s2)c(C)c1	.	6.9*	-0.5	.	2.4	-0.7	0.3	0.0
NS(=O)(=O)c1ccc(NC(=O)C2CCCN(S(=O)(=O)c3ccc(F)cc3)C2)cc1 (centres undefined)	.	18.3*	-2.0	.	-5.3	-2.3	3.7	-5.0
